Screens (PubChem)
DAGLB inhibitor: DAGLB lipase inhibitors, primary screen, biochemical, fluorescence, HTS | HEK293T DAGLB membrane lysate, EnzChek fluorogenic substrate | inhibition, % at 5.17 µM | hit rate 0.059% among 340,000; in the data active = inhibition above about 34%;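 also: 0% = enzyme with vehicle and 100% = wells lacking enzyme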
TAAR1 ag: human TAAR1 agonists, primary screen, Fluo-8 calcium fluorescence, CHO RD-HGA16 cells. vehicle wells 0%, saturating PEA agonist 100%. activation, % at 3 µM. hit rate 0.99% among 360,000. AID 624467, 2012;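 active = activation above the mean activation of all test compounds in the run plus 3 SD, cut at about 38% in these data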
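System: CHO-derived RD-HGA16 cells with stable Gα16 and human TAAR1. Times: 17-24 h plating, Fluo-8 75 min 37 °C, 30 min RT. Measured by: calcium-sensitive Fluo-8 signal, excitation 470-495, emission 515-575 nm. Read-out basis: % activation relative to PEA EC100 response. Control set: DMSO and PEA EC100. Repeats: no replicates (n 1).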
MPTP block: mitochondrial permeability transition pore inhibitors, primary screen, biochemical, isolated mouse mitochondria, absorbance; inhibition, % at 10 µM; hit rate 1.4% among 360,000; AID 602449, 2012; Ca2+ swelling absorbance, 30 min;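 active = inhibition of 50% or more, scaled per plate between neutral and stimulator controls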;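 also: 0% = DMSO wells given calcium and 100% = 1 mM EGTA wells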
TAAR1 antagonist: human TAAR1 antagonists, primary screen, Fluo-8 calcium fluorescence, CHO RD-HGA16 cells; hit rate 1.5% among 360,000; inhibition, % at 3 µM; antagonist;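 active = inhibition above a per-plate cutoff, the mean inhibition of test compounds on that plate plus 3 SD, cut at about 49% in these data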;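 also: 0% = DMSO plus EC80 beta-PEA response and 100% = DMSO alone without agonist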
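Test system: RD-HGA16 CHO cells with stable hTAAR1 and Gα16 / Probe or stimulus: EC80 β-phenethylamine stimulus / Times: seeding 17-24 h prior, 75-min 37 °C, 30-min RT dye loading / Detection: Fluo-8 calcium-sensitive fluorescence / Read-out basis: % inhibition scaled between DMSO and EC80 PEA controls / Repeats: singlicate, one well per test compound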
GPR7 antag: GPR7 receptor antagonists, primary screen, cell-based, fluorescence, single concentration | Neuropeptides B/W receptor type 1 (Homo sapiens), P48145 | GPR7-expressing cells, fluorescence antagonist assay | inhibition, % at 4.4 µM | hit rate 1.1% among 290,000 | AID 1861, 2009; in the data active = inhibition above about 16%, passing the limit was not always enough;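 also: cells stimulated with the agonist NPW; 0% = agonist with vehicle and 100% = vehicle without agonist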
MPTP counter: fluorescence retest of MPTP screen hits in isolated mitochondria, single concentration; shares compounds with MPTP block; membrane potential, Rhodamine 123 fluorescence; inhibition, % at 10 µM; hit rate 78% among 5,000; in the data active = inhibition above about 22%;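 also: 0% = DMSO vehicle and 100% = positive control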
MPTP abs DR: mitochondrial permeability transition pore inhibitors, dose response, biochemical, absorbance, uHTS hits; isolated mitochondria swelling; shares compounds with MPTP block; IC50, µM; hit rate 58% among 780; in the data active = IC50 below about 20 µM
MPTP counter DR: fluorescent counter-screen in isolated mitochondria, dose response, counter-screen for MPTP inhibitor project, biochemical, fluorescence, uHTS hits. shares compounds with MPTP block. isolated mitochondria counterscreen, fluorescence read-out. IC50, µM. hit rate 49% among 780; in the data active = IC50 below about 80 µM
Numbers without * were called inactive; i = inactive; nt = no result given. Hits are enriched below; roughly 4% of the tested compounds scored in any of these assays.

SMILES	DAGLB inhibitor	TAAR1 ag	MPTP block	TAAR1 antagonist	GPR7 antag	MPTP counter	others
Cn1nc(-c2ccc(Cl)cc2)c2cc(C(=O)NCCCN3CCOCC3)sc21	0	nt	74*	nt	-9	-12
O=[N+]([O-])c1cc([N+](=O)[O-])c2cc(-c3cccnc3)[nH]c2c1	2	19	52*	49*	nt	56*
CN(C)c1ccc(C(=O)/C=C/c2cccnc2)cc1	-1	0	0	-4	-2	nt
O=C(c1cc(COc2cccc3cccnc23)on1)N1CCC[C@H]1CO	-2	2	0	-12	nt	nt
Cc1[nH]n(-c2ccccc2)c(=O)c1C(C[N+](=O)[O-])c1ccc(Br)cc1 (stereo unspecified)	-2	13	73*	15	-10	37*
COc1ncnc2c1ncn2CCCN1CCN(C(=O)C2CC2)CC1	2	0	1	-7	nt	nt
C[C@@H]1CN([C@@H](C)CO)C(=O)CCCn2cc(nn2)CO[C@H]1CN(C)S(=O)(=O)c1cn(C)cn1	-1	0	-2	1	nt	nt
Cc1cc(=O)[nH]c(SCC(=O)/C=C2\N(C)c3ccccc3C2(C)C)n1	-1	13	89*	30	16	53*
CCOC(=O)C1=C(C)NC(C)=C(C(=O)OC)C1c1cccc(Cl)c1Cl (stereo unspecified)	1	0	0	21	-4	nt
Cc1cccc(NC(=O)CNC(=O)[C@@H](Cc2ccccc2)NC(=O)[C@H]2O[C@@H](n3ccc(N)nc3=O)[C@H](O)[C@@H]2O)c1C	nt	5	nt	-27	nt	nt
O=C(OCc1cn([C@H]2CN(C(=O)C3CCCCC3)[C@@H](c3ccccc3)C[C@@H]2O)nn1)c1ccccc1	-2	1	-1	5	nt	nt
O=C(NCc1ccccc1Cl)c1ccc2nc([C@@H]3O[C@H](CO)[C@@H](O)[C@H]3O)[nH]c2c1	nt	3	-1	-29	nt	nt
CS(=O)(=O)c1ccc2nc(NC(=O)Nc3cccc(Cl)c3)sc2c1	4	20	89*	24	8	59*
O=S(=O)(N[C@H]1C[C@@H](NS(=O)(=O)OCC(Cl)(Cl)Cl)C2CCCCC21)OCC(Cl)(Cl)Cl (stereo partly specified)	1	12	64*	42	-4	91*
CC(C)(C)OC(=O)N/N=C/c1cc(N=Nc2ccccc2)ccc1O	16	1	96*	24	-10	69*
CCC(NC(=S)NCc1ccc(F)cc1)c1ccc(C(C)C)cc1 (stereo unspecified)	-9	11	79*	38	10	91*
C[C@H]1COc2cccc(N3CCC[C@@H]3CO)c2S(=O)(=O)N1	nt	2	1	-21	nt	nt
O=C(Nc1cc(Sc2nc3ccccc3s2)cc([N+](=O)[O-])c1)c1ccccc1F	-2	3	21	-10	-7	nt
Cc1occc1-c1nnc(SCC(=O)Nc2nc(C(C)(C)C)cs2)o1	-15	22	94*	18	2	90*
CCN1CCC(CNCc2cn(-c3ccc(OC)cc3)nc2-c2ccccc2Cl)C1 (stereo unspecified)	0	1	84*	11	19	-13	MPTP abs DR=9.1*;MPTP counter DR=>80
OC(COc1ccc2cc(Br)ccc2c1)CN1CCCC1 (stereo unspecified)	2	3	88*	-4	5	-6	MPTP abs DR=9.4*;MPTP counter DR=>80
CCCCc1c(-c2cccc(Cl)c2)ncn1CCc1ccccc1OC	nt	11	3	33	nt	nt
C[C@H](O)[C@@H]1C(=O)N2CCc3c([nH]c4c(-c5ccccc5)cccc34)[C@@H]2C[C@@H]1N(C)C(=O)NC1CCCCC1	nt	2	nt	-2	nt	nt
COc1cc(/C=C2/S/C(=N/S(=O)(=O)c3ccccc3)NC2=O)c([N+](=O)[O-])cc1OC	11	0	0	-4	-9	nt
Cc1ccc(C23CC4CC(CC(NC(=O)N5CCN(C)CC5)(C4)C2)C3)cc1	0	2	71*	-11	-4	-12	MPTP abs DR=16*;MPTP counter DR=>80
CCOC(=O)c1c(NC(=O)Cc2ccccc2)sc2c1CC(C)(C)NC2(C)C	-2	30	71*	-7	3	-4	MPTP abs DR=i;MPTP counter DR=>80
